Data taken from ChEMBL document CHEMBL1811911, “Synthesis and antidepressant-like activity evaluation of sulphonamides and sulphonyl-hydrazones” (Bioorg Med Chem, 2011).
The source made the active and inactive calls. No cut-off for these calls is given here.

Columns and labels:
Mus musculus [1] = assay: Toxicity in Swiss mouse assessed as number of squares crossed at 60 mg/kg, ip administered 30 mins proir test measured during last 5 mins of 6 mins incubation by open-field test (reference value: 96.63 +/- 5.32); settings: in vivo
Mus musculus [2] = assay: Antidepressant activity in Swiss mouse assessed as reduction of immobility duration at 10 to 60 mg/kg, ip measured after 6 mins by tail suspension test relative to control; type: functional; design: scale not given: the % may be the effect or the level left; settings: dose mg/kg 10-60; route intraperitoneal
How it was run: (§1)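 Tail suspension test (Steru method) in male adult Swiss mice (25–35 g), compound given ip acutely, vehicle 0.9% NaCl. Mice, isolated acoustically and visually, hung 50 cm above the floor by adhesive tape about 1 cm from tail tip; total immobility time recorded. Percent reduction = [(A−B)/A]×100, A control and B treated immobility.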

Mus musculus [3] = assay: Antidepressant activity in Swiss mouse assessed as reduction of immobility duration at 60 mg/kg, ip administered 30 mins prior test measured during last 4 mins of 6 mins observation period by forced-swimming test relative to control; type: functional; design: scale not given: the % may be the effect or the level left
Mus musculus [4] = assay: Antidepressant activity in Swiss mouse assessed as reduction of immobility duration at 10 to 60 mg/kg, ip administered 30 mins prior test measured during last 4 mins of 6 mins observation period by forced-swimming test relative to control; type: functional
Mus musculus [5] = assay: Antidepressant activity in Swiss mouse assessed as reduction of immobility duration at 60 mg/kg, ip administered 30 mins prior test measured during last 4 mins of 6 mins observation period by forced-swimming test (reference value: 0 %); type: functional; design: scale not given: the % may be the effect or the level left; settings: route intraperitoneal
Mus musculus [6] = assay: Antidepressant activity in Swiss mouse assessed as immobility duration at 60 mg/kg, ip administered 30 mins prior test measured during last 4 mins of 6 mins observation period by forced-swimming test (reference value: 166 +/- 12.23 to 218.54 +/- 8.11 Secs); type: functional; settings: route intraperitoneal
Mus musculus [7] = assay: Toxicity in Swiss mouse assessed as number of rearing at 60 mg/kg, ip administered 30 mins prior test measured during last 4 mins of 6 mins observation period by forced-swimming test by locomotory test (reference value: 39.45 +/- 6.21); type: organism-based; design: dose 60 mg/kg, route intraperitoneal; settings: in vivo
Mus musculus [8] = assay: Antidepressant activity in Swiss mouse assessed as reduction of immobility duration at 6 to 30 mg/kg, ip administered 30 mins prior test measured during last 4 mins of 6 mins observation period by forced-swimming test relative to control; type: functional; design: scale not given: the % may be the effect or the level left; settings: dose mg/kg 6-30; route intraperitoneal
Mus musculus [9] = assay: Toxicity in Swiss mouse assessed as number of rearing at 30 mg/kg, ip administered 30 mins prior test measured during last 4 mins of 6 mins observation period by forced-swimming test by locomotory test (reference value: 39.45 +/- 6.21); type: organism-based; design: dose 30 mg/kg, route intraperitoneal; settings: in vivo
Mus musculus [10] = assay: Antidepressant activity in Swiss mouse assessed as reduction of immobility duration at 30 mg/kg, ip administered 30 mins prior test measured during last 4 mins of 6 mins observation period by forced-swimming test (reference value: 0 %); type: functional; design: scale not given: the % may be the effect or the level left; settings: route intraperitoneal
Mus musculus [11] = assay: Toxicity in Swiss mouse assessed as number of squares crossed at 30 mg/kg, ip administered 30 mins proir test measured during last 5 mins of 6 mins incubation by open-field test (reference value: 96.63 +/- 5.32); settings: in vivo
Mus musculus [12] = assay: Antidepressant activity in Swiss mouse assessed as immobility duration at 30 mg/kg, ip administered 30 mins prior test measured during last 4 mins of 6 mins observation period by forced-swimming test (reference value: 166 +/- 12.23 to 218.54 +/- 8.11 Secs); type: functional; settings: route intraperitoneal
Mus musculus [13] = assay: Antidepressant activity in Swiss mouse assessed as reduction of immobility duration at 6 to 30 mg/kg, ip measured after 6 mins by tail suspension test relative to control; type: functional; design: scale not given: the % may be the effect or the level left; settings: dose mg/kg 6-30; route intraperitoneal
How it was run: as §1

Mus musculus [14] = assay: Toxicity in Swiss mouse assessed as number of squares crossed at 10 mg/kg, ip administered 30 mins proir test measured during last 4 mins of 6 mins incubation by forced-swimming test by locomotory test (reference value: 96.63 +/- 5.32); type: organism-based; design: dose 10 mg/kg, route intraperitoneal; settings: in vivo
Mus musculus [15] = assay: Toxicity in Swiss mouse assessed as number of rearing at 10 mg/kg, ip administered 30 mins prior test measured during last 4 mins of 6 mins observation period by forced-swimming test by locomotory test (reference value: 39.45 +/- 6.21); type: organism-based; design: dose 10 mg/kg, route intraperitoneal; settings: in vivo
Mus musculus [16] = assay: Antidepressant activity in Swiss mouse assessed as immobility duration at 10 mg/kg, ip administered 30 mins prior test measured during last 4 mins of 6 mins observation period by forced-swimming test (reference value: 166 +/- 12.23 to 218.54 +/- 8.11 Secs); type: functional; settings: route intraperitoneal
Mus musculus [17] = assay: Antidepressant activity in Swiss mouse assessed as reduction of immobility duration at 10 mg/kg, ip measured after 6 mins by tail suspension test relative to control; type: functional; design: scale not given: the % may be the effect or the level left; settings: route intraperitoneal
How it was run: as §1

Mus musculus [18] = assay: Antidepressant activity in Swiss mouse assessed as reduction of immobility duration at 10 mg/kg, ip administered 30 mins prior test measured during last 4 mins of 6 mins observation period by forced-swimming test (reference value: 0 %); type: functional; design: scale not given: the % may be the effect or the level left; settings: route intraperitoneal
Mus musculus [19] = assay: Antidepressant activity in Swiss mouse assessed as reduction of immobility duration at 10 mg/kg, ip administered 30 mins prior test measured during last 4 mins of 6 mins observation period by forced-swimming test relative to control; type: functional; design: scale not given: the % may be the effect or the level left; settings: route intraperitoneal
Mus musculus [20] = assay: Antidepressant activity in Swiss mouse assessed as reduction of immobility duration at 6 to 10 mg/kg, ip administered 30 mins prior test measured during last 4 mins of 6 mins observation period by forced-swimming test relative to control; type: functional, organism-based
Mus musculus [21] = assay: Antidepressant activity in Swiss mouse assessed as reduction of immobility duration at 6 to 10 mg/kg, ip measured after 6 mins by tail suspension test relative to control; type: functional; design: scale not given: the % may be the effect or the level left; settings: dose mg/kg 6-10; route intraperitoneal
How it was run: as §1

Mus musculus [22] = assay: Antidepressant activity in Swiss mouse assessed as reduction of immobility duration at 3 mg/kg, ip administered 30 mins prior test measured during last 4 mins of 6 mins observation period by forced-swimming test relative to control; type: functional, organism-based; design: dose 3 mg/kg
Mus musculus [23] = assay: Antidepressant activity in Swiss mouse assessed as reduction of immobility duration at 30 to 60 mg/kg, ip measured after 6 mins by tail suspension test relative to control; type: functional; design: scale not given: the % may be the effect or the level left; settings: dose mg/kg 30-60; route intraperitoneal
How it was run: as §1

Mus musculus [24] = assay: Antidepressant activity in Swiss mouse assessed as reduction of immobility duration at 30 to 60 mg/kg, ip administered 30 mins prior test measured during last 4 mins of 6 mins observation period by forced-swimming test relative to control; type: functional, organism-based
Mus musculus [25] = assay: Antidepressant activity in Swiss mouse assessed as immobility duration at 20 mg/kg, ip administered 30 mins prior test measured during last 4 mins of 6 mins observation period by forced-swimming test (reference value: 166 +/- 12.23 to 218.54 +/- 8.11 Secs); type: functional; settings: route intraperitoneal
How it was run: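 Male adult Swiss mice (25–35 g), group-housed under 12 h light (07:00–19:00) at 23 °C. Single ip dose, vehicle 0.9% NaCl, acute pre-treatment. Porsolt forced swim: individual cylinders (20 cm diameter) with 20 cm water at 24 °C, 6 min swim; immobility scored manually over last 4 min. %IM = (A−B)/A×100 versus vehicle group; N = 8–10 mice; ANOVA with Dunnett's test.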

| Structure (SMILES) | Activity (Mus musculus [14]) | Activity (Mus musculus [15]) | Time (Mus musculus [16]) | Activity (Mus musculus [18]) | Activity (Mus musculus [19]) | Activity (Mus musculus [21]) | other results |
| --- | --- | --- | --- | --- | --- | --- | --- |
| CC12C=CC(O1)C1C(=O)N(c3ccc(S(=O)(=O)N/N=C/c4ccc(Cl)cc4)cc3)C(=O)C12 (centres undefined) | – | – | – | – | – | – | Activity (Mus musculus [1]): 98.45; Activity (Mus musculus [2]): 62.87%; Activity (Mus musculus [3]; route intraperitoneal): 62.83%; Activity (Mus musculus [4]): Active; Activity (Mus musculus [5]): 72.02%; Time (Mus musculus [6]): 61 s; Activity (Mus musculus [7]): 41 |
| COc1cc(/C=N/NS(=O)(=O)c2ccc(CN3C(=O)c4ccccc4C3=O)cc2)ccc1O | – | – | – | – | – | – | Activity (Mus musculus [8]): 63.9%; Activity (Mus musculus [9]): 45.37; Activity (Mus musculus [10]): 66.64%; Activity (Mus musculus [11]): 106.45; Time (Mus musculus [12]): 55.37 s; Activity (Mus musculus [13]): 69.21% |
| CC12C=CC(O1)C1C(=O)N(c3ccc(S(=O)(=O)N4CCCC4)cc3)C(=O)C12 (centres undefined) | 96 | 33 | 133 s | 33.33% | 85% | – | Activity (Mus musculus [17]): 31.17% |
| COc1ccc(/C=N/NS(=O)(=O)c2ccc(N3C(=O)C4C5C=CC(C)(O5)C4C3=O)cc2)cc1 (centres undefined) | 92.54 | 40.37 | 90.37 s | 58.64% | 58.53% | 41.64% | Activity (Mus musculus [20]): Active |
| O=C1c2cccc3c(Cl)ccc(c23)C(=O)N1CCc1ccc(S(=O)(=O)N2CCCC2)cc1 | 86.74 | 42 | 82 s | 56.49% | – | – | Activity (Mus musculus [22]): inactive; Activity (Mus musculus [3]): inactive; Activity (Mus musculus [4]): inactive |
| CN(C)CCCN1c2ccccc2CCc2ccccc21 [IMIPRAMINE] | – | – | 49.85 s | 57.3% | – | – | – |
| CC12C=CC(O1)C1C(=O)N(c3ccc(S(=O)(=O)N/N=C/c4ccc(Cl)c(Cl)c4)cc3)C(=O)C12 (centres undefined) | – | – | – | – | – | – | Activity (Mus musculus [4]): inactive |
| O=C1C2C3C=CC(O3)C2C(=O)N1c1ccc(S(=O)(=O)N/N=C/c2ccc([N+](=O)[O-])cc2)cc1 (centres undefined) | 98.14 | 38.37 | 178.37 s | 18.38% | 65.44% | 57.5% | Activity (Mus musculus [20]): Active |
| O=C1c2cccc3c(Cl)ccc(c23)C(=O)N1Cc1ccc(S(=O)(=O)N2CCOCC2)cc1 | – | – | – | – | 52.63% | 30.61% | Activity (Mus musculus [22]): inactive |
| O=C1c2ccccc2C(=O)N1Cc1ccc(S(=O)(=O)N/N=C/c2ccc([N+](=O)[O-])cc2)cc1 | – | – | – | – | – | – | Activity (Mus musculus [1]): 92.54; Activity (Mus musculus [2]): 64.88%; Activity (Mus musculus [4]; dose mg/kg 10-60, route intraperitoneal): 68.64%; Activity (Mus musculus [5]): 68.52%; Time (Mus musculus [6]): 52.25 s; Activity (Mus musculus [7]): 42.65 |
| COc1cc(/C=N/NS(=O)(=O)c2ccc(CN3C(=O)c4cccc5cccc(c45)C3=O)cc2)ccc1O | 96.1 | 40.75 | 70.75 s | 60.3% | 60.3% | – | Activity (Mus musculus [17]): 74.65% |
| O=C1C2C3C=CC(O3)C2C(=O)N1c1ccc(S(=O)(=O)N/N=C/c2ccc(O)cc2)cc1 (centres undefined) | – | – | – | – | – | – | Activity (Mus musculus [4]): inactive |
| O=C1C2C3C=CC(O3)C2C(=O)N1c1ccc(S(=O)(=O)N2CCCC2)cc1 (centres undefined) | – | – | – | – | – | – | Activity (Mus musculus [1]): 86.74; Activity (Mus musculus [23]): 58.85%; Activity (Mus musculus [3]; route intraperitoneal): 28.8%; Activity (Mus musculus [5]): 54.8%; Time (Mus musculus [6]): 92.95 s; Activity (Mus musculus [24]): Active; Activity (Mus musculus [7]): 42.95 |
| Cc1ccc(/C=N/NS(=O)(=O)c2ccc(N3C(=O)C4C5C=CC(C)(O5)C4C3=O)cc2)cc1 (centres undefined) | 92.74 | 43 | 83 s | – | 62.83% | 55.05% | Activity (Mus musculus [20]): Active |
| O=C1c2cccc3cccc(c23)C(=O)N1Cc1ccc(S(=O)(=O)N2CCOCC2)cc1 | 98.85 | 36.67 | 66 s | 64.89% | 60.3% | 57.14% | Activity (Mus musculus [22]): inactive |
| CNCCC(Oc1ccc(C(F)(F)F)cc1)c1ccccc1 (centres undefined) [FLUOXETINE] | – | – | – | – | – | – | Time (Mus musculus [25]): 33.18 s |
| CC12C=CC(O1)C1C(=O)N(c3ccc(S(=O)(=O)N4CCOCC4)cc3)C(=O)C12 (centres undefined) | 101.12 | 38 | 131 s | 36.3% | 28.8% | 23.69% | Activity (Mus musculus [20]): Active |
| O=C1c2cccc3cccc(c23)C(=O)N1Cc1ccc(S(=O)(=O)N2CCCC2)cc1 | 108.45 | 37.45 | 67.37 s | 64.25% | 52.26% | 45.57% | Activity (Mus musculus [22]): inactive |
